Bioassay records as filed in PubChem.
SUMO HTRF inh: inhibitors of in vitro SUMOylation cascade, primary screen, biochemical, HTRF, uHTS; inhibition, % at 35 µM; actives 0.36% (n = 290,000); AID 2006, 2009; HTRF SUMOylation assay, SAE1/SAE2 + UBC9; in the data active means inhibition above about 50%, passing the limit was not always enough
Rin1-Abl PPI inh: inhibitors of Rin1-Abl protein binding, primary screen, biochemical, TR-FRET | Tyrosine-protein kinase ABL1 (Homo sapiens) + Ras and Rab interactor 1 (Homo sapiens), … | inhibition, % at 7.35 µM | actives 0.4% (n = 360,000) | AID 588664, 2011; in the data active means inhibition above about 5%, passing the limit was not always enough
PREPL inh: PREPL enzyme inhibitors, primary screen, biochemical, fluorescence polarization | Prolyl endopeptidase-like (Homo sapiens), Q4J6C6 | recombinant PREPL, fluorescence polarization activity-based probe | inhibition, % at 5.96 µM | actives 0.68% (n = 320,000); in the data active means inhibition above about 43%;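 further: 0% = enzyme with DMSO and 100% = wells lacking enzyme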
Target sequence (Q4J6C6 whole entry, looked up): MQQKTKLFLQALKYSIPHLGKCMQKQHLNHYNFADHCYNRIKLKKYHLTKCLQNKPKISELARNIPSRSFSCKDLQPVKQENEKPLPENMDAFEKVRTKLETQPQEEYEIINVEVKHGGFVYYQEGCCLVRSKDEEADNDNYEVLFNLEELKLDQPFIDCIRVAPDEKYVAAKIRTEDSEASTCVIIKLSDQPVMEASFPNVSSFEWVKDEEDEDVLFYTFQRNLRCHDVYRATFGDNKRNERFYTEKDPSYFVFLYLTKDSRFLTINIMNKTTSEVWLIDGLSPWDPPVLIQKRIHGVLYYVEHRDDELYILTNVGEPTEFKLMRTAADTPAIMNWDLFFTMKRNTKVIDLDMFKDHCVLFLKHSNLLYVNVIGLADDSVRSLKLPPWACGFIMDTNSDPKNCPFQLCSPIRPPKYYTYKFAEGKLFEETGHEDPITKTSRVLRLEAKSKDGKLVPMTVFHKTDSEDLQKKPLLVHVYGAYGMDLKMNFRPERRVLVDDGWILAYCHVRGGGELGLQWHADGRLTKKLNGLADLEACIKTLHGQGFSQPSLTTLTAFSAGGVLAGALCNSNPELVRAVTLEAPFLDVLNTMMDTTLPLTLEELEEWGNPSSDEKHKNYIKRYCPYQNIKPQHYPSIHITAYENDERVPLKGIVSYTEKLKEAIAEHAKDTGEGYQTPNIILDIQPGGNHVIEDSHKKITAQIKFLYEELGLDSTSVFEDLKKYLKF
ALR inh: inhibitors of human ALR sulfhydryl oxidase, primary screen, biochemical, H2O2 detection, HRP-luminol luminescence, single point; FAD-linked sulfhydryl oxidase ALR (Homo sapiens), P55789; purified ALR, DTT oxidation; inhibition, % (test concentration not listed); actives 3.8% (n = 290,000);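 active means mean replicate inhibition above about 79%, with every replicate also reaching it, limit read from the data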
UBC13 polyUb: UBC13 polyubiquitin chain formation inhibitors, primary screen, biochemical, TR-FRET, uHTS; Ubiquitin-conjugating enzyme E2 N (Homo sapiens), P61088; inhibition, % at 20 µM; actives 0.47% (n = 330,000); AID 485273, 2010; in the data active means inhibition above about 45%, passing the limit was not always enough
RBBP9 inh: human RBBP9 inhibitors, primary screen, biochemical, fluorescence polarization, FP-Rh probe, HTS. Serine hydrolase RBBP9 (Homo sapiens), O75884. recombinant RBBP9. inhibition, % at 7.94 µM. actives 0.2% (n = 220,000). AID 1515, 2009;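 active means inhibition above the campaign mean of all tested compounds plus 3 SD, cut at about 14% in these data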;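 further: plate controls were DMSO wells with RBBP9 for no effect and wells lacking RBBP9 protein for full effect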
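Material: RBBP9 protein. Amount: RBBP9 at 2.5 µM in dispensed solution, before mixing. Schedule: 30 min then 45 min, 25 °C. Medium: Tris buffer pH 8.0, NaCl, Pluronic. Measured by: fluorescence polarization. Measure: percent inhibition from mP, scaled between DMSO and no-protein wells. Replication: one well per compound.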
Numbers without * were called inactive; . = no result given. The list is not random: actives were taken first. Their share in the collection is about 4.3%.

SMILES	SUMO HTRF inh	Rin1-Abl PPI inh	PREPL inh	ALR inh	UBC13 polyUb	RBBP9 inh
COc1ccc(NC(=O)CSc2nnc(C)c3ccccc23)cc1	13	-8	16	99*	14	.
CCCC[C@@H]1CCCO[C@@](C(=O)NCc2ccc(C)o2)(C(F)(F)F)C1	.	1	-1	90*	0	.
Cn1cnnc1SCC(=O)Nc1ccc(F)cc1	-14	1	12	.	1	.
COc1cc(/C=C(\C(=O)O)c2ccc(S(=O)(=O)N3CCCC3)s2)cc(OC)c1	.	3	.	.	8	.
c1ccc(NC2=NCCN2CC2CCCCCC2)cc1	.	1	3	1	9	.
COc1ccc(NC2CCCN(C(=O)c3cc(C)nc4cc(F)ccc34)C2)cc1 (stereo unspecified)	0	-1	2	99*	-7	.
CCOC(=S)SCc1cn2ccccc2n1	0	1	-4	98*	-9	-1
CCC(=O)N1CCN=C1SCc1c(F)cccc1Cl	11	0	3	99*	2	.
Cc1cc(C)c(OCC(=O)OCC(=O)N2c3ccccc3CC2C)c(C)c1 (stereo unspecified)	.	3	7	-49	-4	.
COc1cc(-c2nc(-c3ccccc3)c(-c3cccs3)[nH]2)cc(OC)c1O	-4	0	18	98*	21	-2
O=Cc1ccc(-c2ccccc2C(=O)O)o1	17	3	2	-5	2	-7
CCOc1ccc(S(=O)(=O)N2CCN=C2c2ccccc2)c(C)c1C	5	1	5	-5	1	.
COc1ccc2c(n1)Sc1nc3ccccc3nc1N2	75*	-3	-1	-27	.	-2
COc1ccc2c(c1OC)C(=O)OC2Nc1nc(-c2cc3cc([N+](=O)[O-])ccc3oc2=O)cs1 (stereo unspecified)	27	-3	15	17	-15	-2
CN1CCN(C(=O)c2cccc(-c3ccc4nncn4c3)c2)CC1	.	-5	.	.	.	.
Cc1cccc(C)c1NC(=O)CSCC(=O)c1ccc(O)c(O)c1	9	3	4	99*	7	6
CCc1nnc(NC(=O)CSc2ncc(-c3ccccc3)[nH]2)s1	-5	-4	16	99*	2	5
CC[C@@]1(C(=O)OC)N[C@H](CN(C)S(=O)(=O)c2ccc(OC(F)(F)F)cc2)[C@@H]2C(=O)N(C)C(=O)[C@@H]21	.	-1	20	.	1	.
O=C(CCN1CCN(c2ccc(Cl)cc2)CC1)Nc1ccccc1F	27	-3	25	88*	1	-10
O=C(Cc1ccc([N+](=O)[O-])cc1)N/N=C/c1cccnc1	.	-1	0	-13	-1	.
Cc1cc(C(=O)NC2CCCc3c2cnn3-c2ccc(C(C)(C)C)cc2)nn1C (stereo unspecified)	-6	4	-2	-6	-3	.
Nc1ccc(O)cc1	.	.	41	73	.	.
CCOc1ccc(S(=O)(=O)N2CCC(C(=O)NCCc3ccc(S(N)(=O)=O)cc3)CC2)cc1	14	-1	0	-3	5	.
Cc1c(C)n(CC(O)CN2CCCCCC2)c2ccccc12 (stereo unspecified)	-32	-1	18	98*	6	-4
CCOC(=O)C1CCN(C2=NC(=O)/C(=C/c3ccccc3OC)S2)CC1	-5	-4	14	-4	-7	.
SMILES	SUMO HTRF inh	Rin1-Abl PPI inh	PREPL inh	ALR inh	UBC13 polyUb	RBBP9 inh
COCCCNC(=S)NNC(=S)Nc1ccccc1	8	-2	1	96*	-4	1
O=C(CCS(=O)(=O)c1ccccc1)N(CCCN1CCOCC1)c1nc2ccccc2s1	.	0	-18	98*	5	.
Cc1cc(C(=O)N2CCCC(N3CCN(c4ccccc4C)CC3)C2)no1 (stereo unspecified)	.	4	.	.	.	.
O=C(Nc1ccccc1N1CCCC1)c1ccco1	22	-1	10	43	0	-6
CCCCNC(=O)c1onc(CSc2cc(C)cc(C)c2)c1C(=O)NCCCC	.	1	17	-7	9	.
C/C(=N\Nc1nc(C)cc(C)n1)c1ccc(N2CCOCC2)cc1	-10	-1	16	99*	-15	-6
O=C(Cc1cccc2ccccc12)Nc1ccc(O)cc1C(=O)O	5	-1	-9	97*	7	.
Cc1nc2c(o1)C(=O)c1ccccc1C2=Nc1ccccc1	.	1	.	.	.	.
CC(=O)c1ccc(S(=O)(=O)N2CCNC(=O)C2)cc1	.	0	24	97*	-11	.
CN(C)c1ccc(C(=O)c2ccc(N(C)C)c(N)c2)cc1N	-8	-5	4	95*	6	0
CCn1c(SCC(=O)NNC(=S)Nc2ccc(C)cc2)nnc1-c1ccc(Cl)cc1	-78	1	8	97*	-3	-7
C/C(=N\Nc1nc(C(C)(C)C)cs1)c1ccccc1	8	0	-10	98*	5	.
CCc1ccc(-c2nc(CSCC(=O)NCc3ccco3)c(C)o2)cc1	8	2	.	.	.	5
CCOC(=O)C1=C(COC(=O)c2nc(Cl)ccc2Cl)NC(=O)NC1C (stereo unspecified)	.	2	.	.	10	.
CCN1CCN(C(=O)C2CCC(=O)N(CCCN3CCCC3=O)C2)CC1 (stereo unspecified)	11	3	4	-2	7	.
CN(c1ccccc1)S(=O)(=O)c1cccc(NC(=O)c2nn(C)c(=O)c3ccccc23)c1	.	5	4	.	5	.
COc1cc(/C=C(\C#N)c2nc3c(s2)CCCC3)ccc1O	-11	.	20	.	-144	-7
CC(=O)NS(=O)(=O)c1ccc(N=c2ssc3c2-c2ccc(C)cc2NC3(C)C)cc1	5	-2	0	100*	-20	5
Cc1ccc(NC2CCCN(C(=O)c3ccoc3C)C2)cc1C (stereo unspecified)	-5	6	.	98*	1	.
CC1CCC2C(C1)Nc1c(C(=O)O)cccc1C2(C)C (stereo unspecified)	3	-3	-8	98*	-5	2
Cc1ccccc1-n1c(=S)[nH]c2nc3c(cc2c1=O)CCCC3	-9	1	0	98*	26	-7
C=CCOc1ccccc1CNc1cccc(F)c1	-14	-6	4	45	-2	0
O=[N+]([O-])c1cc(S(=O)(=O)N2CCCCCC2)ccc1F	12	-1	10	97*	.	-5
Cn1c(CS/C(N)=N/N=C/c2ccccc2)c(Br)c(=O)n1-c1ccccc1	6	0	15	98*	4	-6
CCCCCN(C(=O)CCC(=O)OCC(=O)Nc1cccc(CC)c1)c1c(N)n(CCCC)c(=O)[nH]c1=O	.	-1	3	-3	-1	.
O=C(Nc1nnc(-c2ccncc2)o1)c1ccccc1	2	1	18	87*	-20	-1
